Source: the EternaBench riboswitch data

Tested on: MS2 coat protein
Experiment: apparent Kd, MS2 coat protein; higher = weaker binding; RNA-MaP array; FMN 200 µM where present
Summary of the method: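 Stalled E. coli RNA polymerase transcribed the designs on Illumina sequencing-chip clusters. SNAP-549-labelled MS2 coat protein was titrated from 0.7 or 1.5 nM, doubling to 3 µM, without and then with constant ligand, in 100 mM Tris-HCl pH 7.5, 80 mM KCl, 4 mM MgCl2, BSA, DTT, yeast tRNA and Tween-20. Per-cluster binding curves were fitted to green signal normalised to red-channel RNA signal and control-cluster median Fmax. The apparent Kd is the median of the filtered fits.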

[1] = designed as: ON switch for flavin mononucleotide, no ligand
[2] = ligand present: flavin mononucleotide, designed as: ON switch for flavin mononucleotide
[3] = designed as: OFF switch for flavin mononucleotide, no ligand
[4] = ligand present: flavin mononucleotide, designed as: OFF switch for flavin mononucleotide

| Sequence | apparent Kd [1] [µM] | apparent Kd [2] [µM] | apparent Kd [3] [µM] | apparent Kd [4] [µM] |
| --- | --- | --- | --- | --- |
| AGUUACAUACUCAACAUGAGGAUCACCCAUGUACUCUCUUGUAAGGAUAUACAUUCGUAUUGAAAGUAGAAGGUACUAAUUAUG | 0.0891 | 0.0773 | – | – |
| GGCGAACGGGCUUACAUGAGGAUCACCCAUGUAGACUCAUGGUAGGAUAUGCUGAACAAAGUUCAGCAGAAGGGCCGGUGAGCU | 0.0866 | 0.0463 | – | – |
| UUAAAUUAGUAGAAGGACGGUGAGUAAGAAGUCGUAGGAUAUACAUAAGACAUGAGGAUCACCCAUGUAAGUUUGUUGGGUAUG | – | – | 0.0441 | 0.0384 |
| CCUAUGUGAGGAUAUCACUGGUCUGCUCACUAGAUGAUCAGUGAGAAGGCACAUGAGGAUCACCCAUGUCAGUG | – | – | 0.183 | 0.0417 |
| GGGCCGGUGGAGAAGGAGCUUGCAAAAUGCAUGCUAGGAUAUCCACAUGAGGAUCACCCAUGUGGGAAUAUCUGGUUUUCACAG | – | – | 0.00398 | 0.00505 |
| AAGCGCGUAGGAUAUACAUGAGGAUCACCCAUGUGAGGAGGGAGUUGGAGGUGUGGAAGUAGAAGGACGGAGUG | – | – | 0.0481 | 0.0376 |
| GACAAUCUAUCUGAGGAUAUCAUGAAAAAAACAUGAGGAUCACCCAUGUGCAGGAAAACUGCAUAUGAGAAGGCAGAUAGAUUGA | 0.708 | 0.0287 | – | – |
| UGUGUGAGACAGGAUAUGCCGGAUAUAGUACUGGUAGAAGGGUCUACAUGAGGAUCACCCAUGUGGCCGGCCGG | – | – | 0.0168 | 0.025 |
| CAUUAAUUCAUUAUAGUUAUUAUACAGGAUAUGUUACAUGAGGAUCACCCAUGUAUUCAUGGUAAACAGAAGGGUAAUACUAGU | – | – | 0.0111 | 0.0158 |
| AAGAAGUCAGGAUAUGCAUGGCGGGACUUGCGUCGUGGCGUGCAGAAGGGACAUGAGGAUCACCCAUGUAAAGG | – | – | 0.151 | 0.18 |
| CGCUACUACCAGAAGGACAUGAGGAUCACCCAUGUAGGAUAUGGGUUACACGUUCCUGUGAAUUGUUACUACGCUACGUAUGCG | 0.401 | 0.0215 | – | – |
| UUGCUCGUGUGAGGAUAUGCCGCCGUUUCGGCUGCAGAAGGUACUUUAAUACAUGAGGAUCACCCAUGUCUCUGUUGUUUCGUG | 0.0265 | 0.0269 | – | – |
| AAAAAACAUGAGGAUCACCCAUGUCAGGAUAUCUGGAGAAACGGAAAGAAAAAGAAACGGAGAAGGGACAUAAA | – | – | 0.0411 | 0.048 |
| CGUGUACGAGGAUAUAGAUUGGAUGACAUGAGGAUCACCCAUGUGAUCGAUCUAUUUGGUUUAGAAGGUGUACAUG | – | – | 0.0134 | 0.0142 |
| CUUUUGUGAGGAUAUCAGUAGUAAAAAAAUAUAAUUACUACUGAGAAGGCACAUGAGGAUCACCCAUGUUCCUC | – | – | 0.0368 | 0.267 |
| GUAGAGUCAGGAUAUACGAGAUCGAAAGAUCGGCGGUCUGUACAUGAGGAUCACCCAUGUAGAAGGGACUCUAC | – | – | 0.0164 | 0.0944 |
| CAGUACUGAGGAUAUACAUGAGGAUCACCCAUGUGUUCCAGCUAGGAAGCUAGCAAAAGUAGAAGGCAGUACUG | – | – | 0.0262 | 0.276 |
| AACAGUACAGGAUAUACAUGAGGAUCACCCAUGUGAGCUUUAAGUGCCGUAGCACAAAGUAGAAGGGUACUGGA | – | – | 0.0244 | 0.0918 |
| UGUGUGUGGGCAGGAUAUGCAUGAAUAUAUAUGAUGUAGUGUGAUGUAACAUGAGGAUCACCCAUGUAGAAGGGCCGGUGUAUG | – | – | 0.145 | 0.234 |

| Sequence | apparent Kd [1] [µM] | apparent Kd [2] [µM] | apparent Kd [3] [µM] | apparent Kd [4] [µM] |
| --- | --- | --- | --- | --- |
| UAGUCGGAGACAGGAUAUGUGACUGCAUAGUGCACAGAAGGGUCUACAUGAGGAUCACCCAUGUCACCGACCACCAAACAACAA | 0.552 | 0.0333 | – | – |
| AAACUCAUUGUCAGGAUAUGUAUUGAAGGAAUCGGACAGAAGGGACAUGAGGAUCACCCAUGUUACUAAGACCC | – | – | 0.0259 | 0.0743 |
| ACAUGGUAGUAGAAGGGUAUUACUUUAGAAUCAACCAUUAGUUUAUUUUAUACAGGAUAUGCUAACAUGAGGAUCACCCAUGUU | – | – | 0.0104 | 0.00825 |
| UGUAUGGACAGAGGAUAUACGGAUAGGAUCUACUAUCUUCCUUAAAUAACAUGAGGAUCACCCAUGUAGAAGGCUGUCCAUACU | – | – | 0.019 | 0.0747 |
| ACAUGAGGAUCACCCAUGUGGACAUAGGAUAUUGGUGGUCAGGCGUGUUAUACAGGAUAGGUCUGCGAGAAGGGUGUGCGUUGC | 0.0849 | 0.075 | – | – |
| AAUCCACAUGAGGAUCACCCAUGUCAGGAAAUGACAGGAUAUAGCGAAAAAAAAAAAAAGCUAGAAGGGUCUAAUU | 0.175 | 0.0675 | – | – |
| AGAGUGAUUACCUCGGUCCCACAUGAGGAUCACCCAUGUAACAAGGAUAUCGCUCCAAAUGGAAGUGAGAAGGUGUCUCAUGUC | – | – | 0.0278 | 0.0422 |
| GGGCCCGGUGUGAGGAUAUUGGGUCUGAAAGGGCUCGAGAAGGCACAUGAGGAUCACCCAUGUAAGCCGGGCCC | – | – | 0.0167 | 0.0137 |
| UGGAUCAAUACAGGAUAUGGUGACGCACAUGAGGAUCACCCAUGUCCGCAGCGUGCUCAGCACGCCCAGAAGGGUAUUGACUCG | 0.731 | 0.0888 | – | – |
| CCACGGUAUGUAGGAUAUGCAUAGCAUUGCUAUGCAGAAGGACAUGAGGAUCACCCAUGUAUGUAUUCCAUACUAAUCCCGUGA | – | – | 0.00596 | 0.0053 |
| AGGAGUAAAGGGAAUAACAUGAGGAUCACCCAUGUAUGGGAGAGAAGGCAGAUUGGAGGACGAUCUGAGGAUAUUUAAACUCUA | 0.0535 | 0.0201 | – | – |
| AUGAGGUUAGGAUAUACAUGAGGAUCACCCAUGUUGAAAGGUUAGGUAGGCGGAGCUGGUAGAAGGAACGGAGC | – | – | 0.0397 | 0.0318 |
| AGUCGGAGCAGAGGAUAUUACAUGAGGAUCACCCAUGUGGAAGAACCAAGCUGGAAACAGCAAUGUAAGAAGGCUGCUCCGACA | – | – | 0.918 | 0.43 |
| AAUAACAGAGGAUAUGCAAAAAUAAGCGGAAACGCAAGAAAACAUGAGGAUCACCCAUGUAGAAGGCUGGAUAA | – | – | 0.0236 | 0.0176 |
| UAAUAAAGUGUGAGGAUAUGCUGGUCGAUAGAUCAGCAGAAGGCACAUGAGGAUCACCCAUGUAAUAUAUUUUA | – | – | 0.0579 | 0.247 |
| UGUUGUUCAGGAUAUGAUGUGUUAUACAUGAGGAUCACCCAUGUGGGUCCUGAUUUGGCGUCAGAAGGGAAUGUUG | – | – | 0.116 | 0.2 |
| GCUGCGCGAGGAUAUGCGGUUCGCGCUGUGGCCCGUGGCGCACAUGAGGAUCACCCAUGUAGAAGGCGUGCGGG | – | – | 0.0123 | 0.0131 |
| UGGUACAUCGGAGGAUAUCGUGUGUAAACAUGAGGAUCACCCAUGUCAUACGAGAGUAUGUAGAUCGAGAAGGCCGAUGUACCU | 0.0167 | 0.0162 | – | – |
| GGAUUUCCUGAGGAUAUUGCAUCACCCGAUUUAUAAGAAGGCAGAACAUGAGGAUCACCCAUGUGGGUCUCCGG | – | – | 0.0189 | 0.0231 |

| Sequence | apparent Kd [1] [µM] | apparent Kd [2] [µM] | apparent Kd [3] [µM] | apparent Kd [4] [µM] |
| --- | --- | --- | --- | --- |
| AUUGUGUGAGGAUAUUAAUAGUAAAUGAAUAGAAUUGUGAUUGAGAAGGCACAUGAGGAUCACCCAUGUUCCUU | – | – | 0.019 | 0.0174 |
| CCUGUGUGAGGAUAUGUACUGCUCCUGUCCAACAGUGUAGAGCAGAAGGCACAUGAGGAUCACCCAUGUGAAAA | – | – | 0.0262 | 0.0231 |
| UUAUUUAUGCAAGGAUAUCAAUUAUAUAGACGUCCUACAUGAGGAUCACCCAUGUUUAGUUUUUUUGAGAAGGUGCAUUGUCGG | 0.0431 | 0.0311 | – | – |
| AAGUAGAACGUAGGAUAUCAAUGAGGAUCACCCUGAGAAGGACGUGAGGACAUGAGGAUCACCCAUGUGGAUCACCCAUGUCAU | – | – | 0.157 | 0.132 |
| GGUUGGCGAGGAUAUACAUGAGGAUCACCCAUGUGGUCCUGUGGCUGAUCUUGCCUUUGUAGAAGGCGCAAAUC | – | – | 0.0185 | 0.0378 |
| ACAUGCAUAGCGAUAUGAUCGAGAGAUCAUGUCGCUAAAGUUAGAAGGACAUGAGGAUCACCCAUGUAGGAUAUGGGUGCAUGA | 0.641 | 0.0487 | – | – |
| CCAGAUAUGUGAGGAUAUAGAGUGGAAUACACUCUAGAAGGUAUGUGAAAACAUGAGGAUCACCCAUGUGAUUGAUUAUCUGGA | 0.0282 | 0.0273 | – | – |
| AAUAUAAGAGCUGGCUCUAAAAGAACAUGAGGAUCACCCAUGUAGGAUAUCAGCACGAUAAGUGCUGAGAAGGACAACCAGCUC | – | – | 0.0167 | 0.0157 |
| CAUCUCUAUGUAGGAUAUAGGACAACAACAGCACUAGAAGGACAUGAGGAUCACCCAUGUACACUACUCGCGUCAUCGUCUCGC | – | – | 0.00601 | 0.00622 |
| GGACGUCAGAUUAACAUGAGGAUCACCCAUGUCUUUUGACAUGAGGAUAUGGAAGGUAAUUCCUUCCAGAAGGCAUGGACGUCC | 1.02 | 0.114 | – | – |
| CCGGAUAUGCAGGAUAUCGAAUCGGAAACGAUUCGAGAAGGGUAUACAUGAGGAUCACCCAUGUGUCCUACCGG | – | – | 0.0249 | 0.0316 |
| GCACGGAUGGUAGGAUAUCAUUGCGAUUAGCUAUGAGAAGGACCACAUGAGGAUCACCCAUGUCCUCUAAUUAGCCUUCCGUGC | – | – | 0.179 | 0.297 |
| CCGACCCAAGGAUAUUGUACUGCUGACAUGAGGAUCACCCAUGUAUGUUAACUCGGCCGACGAGAAGGUGGCGACA | – | – | 0.0268 | 0.0239 |
| AAGUCGUGAGGAUAUACAUGCAUAUACAUUUAUGUAAAACUACAUGAGGAUCACCCAUGUAGAAGGCACGAAUA | – | – | 0.0176 | 0.0161 |
| CUAAAAGUCGAGGAUAUGCACCGGCUUUCUGACGCAGAAGGCGACACAUGAGGAUCACCCAUGUCGGUACGCGA | – | – | 0.0137 | 0.0158 |
| CGUUUUUAUGUAGGAUAUGCUUGUGGUAAGAUAGCAGAAGGACAUGAGGAUCACCCAUGUUAAUGAUAGAGAUUUUAUGUUGCG | – | – | 0.0379 | 0.0502 |
| GGUACUCAAAGAGUACGGAGUCGAACAUGAGGAUCACCCAUGUAGGAUAUGCGAGUUUUGAAUUUGCAGAAGGACAUUUGCAGC | – | – | 0.00962 | 0.0112 |
| UGGGUGGUAUGAGGAUAUGCGCGCGAAACGCGCGCAGAAGGCAUGUCAAUAGACAUGAGGAUCACCCAUGUAUUAUCCAUCCAA | 0.412 | 0.0283 | – | – |
